From PubChem
Beta apoptosis: beta cell apoptosis inhibition; INS-1E cytokine-induced death, ATP luminescence, 48 h; percent of positive-control rescue, neutral wells zero; protection from apoptosis, % (concentration not given with the values); 300,000 tested, 0.8% active; AID 435005;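 active = Every replicate reaches about 75%, or at least half do and their mean reaches it too, limit read from the data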;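 note: 0% = cytokine-treated negative control wells and 100% = positive control rescue; higher means more ATP so stronger rescue from cytokine killing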
SKKanGAS inh: SKKanGAS growth inhibition. 300,000 tested, 1.3% active. S. pyogenes SKKanGAS, kanamycin growth, BacTiter-Glo, 6 h. inhibition, % at 7.5 µM;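 active = mean replicate score, as percent of positive control median, at least 50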;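 note: strain carries kanamycin resistance gene driven by streptokinase promoter and grows in 40 µg/ml kanamycin; loss of luminescence reflects streptokinase promoter inhibition or plain growth inhibition; 0% = median of DMSO wells and 100% = positive control at its reference dose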
Mdm2 MdmX PPI: inhibitors of human Mdm2/MdmX interaction; SaOS-2 split-luciferase Mdm2/MdmX complementation, luminescence; O15151+Q00987; inhibition, % at 8 µM; 330,000 tested, 3% active;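 active = inhibition of at least 50% at 8 µM in the primary screen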
Lmaj promast: reduces viability of Leishmania major promastigotes | resazurin fluorescence viability | inhibition, % at 10 µM | 200,000 tested, 9% active | AID 1063; in the data active = inhibition above about 50%;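 note: promastigotes grown with compound for 44 hours at 28 °C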
CSC inhib: cancer stem cell inhibition; AID 2717; 300,000 tested, 1.1% active; cancer stem cell-like cells viability, luminescence; inhibition, % at 7.5 µM; in the data active = inhibition above about 75%; tested in HMLE shEcad cells
T cruzi repl: blocks replication of Trypanosoma cruzi; AID 1885; T. cruzi beta-gal in NIH3T3, luminescence, 90 h; inhibition, % (concentration not given with the values); 300,000 tested, 1.4% active;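 active = mean inhibition across valid replicates above about 55%, limit read from the data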;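 note: signal also drops with host cell toxicity which is not excluded here; 0% = plate median of DMSO wells and 100% = zero luminescence signal; higher percent means less beta-gal luminescence so fewer parasites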
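Assay system: NIH/3T3 fibroblasts plus reporter T. cruzi. Amount: NIH/3T3 cells, 5,000 per well. Buffer or medium: DMEM, 2% fetal bovine serum. Doses: compound pinned at 50 nL/well, DMSO. Schedule: ≥90 h infection period, 3 h prior cell attachment. Signal: luminescent β-galactosidase signal after 60 min lysis. Read-out: parasite load inhibition, %.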
* marks the source's active call; other numbers are inactive results; ? = inconclusive; nt = no result given. In the library only some 9.4% were active in any assay of this set; here they are far more common.

SMILES	Beta apoptosis	SKKanGAS inh	Mdm2 MdmX PPI	Lmaj promast	CSC inhib	T cruzi repl
CCOc1c(Cl)cc(/C=C/C(=O)N(CC)CC(=O)Nc2ccc(NC(C)=O)cc2)cc1OC	10.0	39.5	33.1	nt	nt	17.9
O=C(Nc1ccc(N2CCOCC2)c(Cl)c1)c1ccc([N+](=O)[O-])o1	nt	6.2	nt	99.8*	nt	22.0
CN(c1ccccc1)c1nc(-n2ccnc2)nc(-n2ccnc2)n1	-2.4	6.9	0.1	6.3	0.6	26.1
COc1ccc(OC)c(-c2cc(C3CCN(c4ncccc4[N+](=O)[O-])CC3)[nH]n2)c1	-8.3	57.1*	31.8	21.1	nt	33.0
CC/C(=N\NC(=O)c1nnn(-c2nonc2N)c1-c1cccs1)c1ccccc1	1.5	0.7	10.6	nt	-15.7	24.2
COc1ccc2[nH]c3c(c2c1)CCN1C(=O)N([C@@H](C)C(=O)NC2CCN(Cc4ccccc4)CC2)C(=O)[C@]31C	nt	5.8	35.1	nt	-1.6	64.0*
N#Cc1ccc(-c2ccco2)nc1SCC(=O)c1ccc(Cl)cc1	-2.5	-1.6	34.5	-0.6	1.0	27.0
COc1cc2c(cc1OC)C(COc1ccc(F)cc1)N(C(C)=O)CC2 (stereo not given)	-5.4	0.4	-1.0	nt	-12.7	0.4
COc1ccc(NC(=O)Nc2cccc3ccccc23)cc1OC	-2.7	0.1	28.9	nt	-3.9	-2.0
CCN(CC)S(=O)(=O)c1ccc(N=Nc2cc(C)cc(Br)c2O)cc1	3.6	-8.7	23.5	nt	-3.9	-10.2
CCOC(=O)C1=C(C)OC(N)=C(C(=O)OCC)C1c1cccnc1 (stereo not given)	2.3	-8.1	-15.6	84.5*	-5.1	10.0
Cn1c2ccccc2c(=O)c2ccc(C#CC3(N)CCCCC3)cc21	6.4	-1.1	35.8	nt	39.8	21.4
CC(C)Cn1c(C(C)C)nc([N+](=O)[O-])c1S(=O)(=O)c1ccc(F)cc1	-10.1	8.9	39.6	95.6*	25.0	-5.3
CCOC(=O)C1=C(C)OC(N)=C(C#N)C1c1cc2ccccc2nc1N1CCCCC1 (stereo not given)	-9.0	2.4	23.7	86.2*	-0.6	-0.9
Clc1cccc(Nc2nc(-c3ccncc3)cs2)c1	-26.2	-10.1	22.6	32.9	?	65.8*
CNC(=O)Nc1cc(C(F)(F)F)cc(C(F)(F)F)c1	5.6	-14.2	33.1	nt	6.5	15.7
O=C(COC(=O)/C=C/c1cccc([N+](=O)[O-])c1)Nc1cccnc1Cl	1.4	nt	4.6	nt	-11.8	nt
C=CCn1c(-c2ccccc2)nc2nc3ccccc3nc21	-1.2	-4.6	15.3	4.0	23.3	-3.5
N#Cc1ccc(OCC(O)CN2CCN(CC(O)COc3ccc(C#N)cc3)CC2)cc1 (stereo not given)	-3.1	0.5	11.9	nt	3.5	10.7
Cc1cccn2c(=O)c(/C=C(\C#N)C(N)=O)c(N3CCN(Cc4ccc5c(c4)OCO5)CC3)nc12	4.1	3.9	3.8	65.0*	-11.8	29.8
CC(=O)c1ccc2noc(-c3ccccc3)c2c1	-11.2	-6.4	4.8	5.4	-14.7	9.9
CC(C)(O)CC[C@@H](O)[C@](C)(O)[C@H]1CC[C@@]2(O)C3=CC(=O)[C@@H]4C[C@@H](O)[C@@H](O)C[C@]4(C)[C@H]3CC[C@]12C	-4.7	0.1	-11.9	nt	-6.1	-16.1
Cc1onc(-c2ccccc2)c1NC(=O)N(CCC#N)Cc1ccccc1	-4.9	10.6	-7.7	nt	-0.9	-4.1
CCC(=O)Nc1cccc(-c2nnc(-c3cccc(NC(=O)CC)c3)o2)c1	13.2	4.4	22.8	32.2	-11.4	12.8
Cc1cc(OCc2nnc(SC(C)C(=O)O)n2-c2ccccc2)ccc1Cl (stereo not given)	nt	-3.3	-30.8	nt	2.6	-7.2
SMILES	Beta apoptosis	SKKanGAS inh	Mdm2 MdmX PPI	Lmaj promast	CSC inhib	T cruzi repl
Cc1nn(C)c(Cl)c1CN1CCC(CO)(CCOc2ccccc2)CC1	-4.3	-2.4	-3.2	72.3*	-11.0	4.1
COc1ccc2[nH]c3c(Cl)ncnc3c2c1	-1.3	-2.8	7.8	9.8	2.8	-14.2
O=C(NCc1ccc2c(c1)OCO2)c1c(-c2ccccc2)sc2ccccc12	0.4	nt	7.7	nt	16.6	nt
Cc1cc(C)cc(NC(=O)CN2CCC(NC(=O)c3ccccc3F)CC2)c1	3.1	1.1	3.2	nt	-12.1	-0.6
CCCOc1cc(CN2CCCCC2)cc(C(C)=O)c1	-7.5	-5.1	22.5	52.4*	-5.6	4.6
Cc1n[nH]c(=O)c2c(NC(=O)CSc3nc4ccccc4c(=O)n3CCCOC(C)C)oc(C)c12	-4.6	19.9	32.0	nt	-18.5	0.0
Cc1ccc2nc(N(CCN(C)C)C(=O)c3ccc4ccccc4c3)sc2c1	-5.2	-4.7	10.4	nt	-12.1	25.9
CCN1CCN(c2nc(-c3ccncc3)nc3ccccc23)CC1	16.8	10.3	-0.6	99.9*	-12.0	69.0*
CN(Cc1ccco1)S(=O)(=O)c1ccc(CN2C(=O)c3cccnc3C2=O)s1	-3.2	1.5	41.1	nt	-15.6	-9.6
CCOC(=O)c1sc(NC(=O)Nc2ccccc2Cl)cc1C	42.0	-11.3	-51.2	79.8*	93.7*	64.6*
O=C(O)CN1C(=O)/C(=C\c2cc(Br)ccc2OCc2ccccc2F)SC1=S	-4.6	68.1*	-10.2	nt	53.5	3.0
O=C(Nc1nnc(C2=COCCO2)o1)c1cccc(F)c1	5.9	63.0*	7.9	nt	23.4	-0.4
COc1ccc(NC(=O)CSc2nc3ccccc3c(=O)n2CCC(=O)N2CCCCC2)cc1	-5.9	15.5	4.4	70.0*	-6.5	13.7
O=C(/C=C/c1ccccc1)NC(NC(=S)Nc1cccc(O)c1)C(Cl)(Cl)Cl (stereo not given)	4.1	15.9	33.1	92.8*	29.2	1.8
CCC(CC)COC(=O)C(C#N)c1nc2ccccc2nc1N1CCN(CC)CC1 (stereo not given)	8.2	8.3	44.2	100.5*	-1.9	55.0*
O=C(NC(C(=O)N/N=C/c1c2ccccc2cc2ccccc12)c1n[nH]c(=O)c2ccccc12)c1ccccc1 (stereo not given)	7.6	9.6	24.9	92.5*	-4.6	17.1
O=C(CN1C(=O)c2ccccc2S1(=O)=O)Nc1ccccc1C(=O)NCc1ccco1	-5.4	4.1	-0.5	-3.1	-14.7	-4.0
O=C(N=Nc1c(O)[nH]c2ccc(Br)cc12)c1cc(-c2cccs2)nc2ccccc12	nt	27.3	nt	21.6	nt	56.4*
COc1ccc(CCNC(=S)NCc2ccc(Cl)c(Cl)c2)cc1OC	-1.1	32.7	11.1	2.5	-11.3	60.4*
Cc1ccc(-c2cc(C(=O)N3CCN(c4ccc(O)cc4)CC3)c3ccccc3n2)cc1	-3.3	nt	34.2	nt	78.7*	nt
Cc1ccc(CCN=c2c([N+](=O)[O-])nn(-c3ccccc3)n2O)cc1	11.1	9.8	-5.6	46.7	19.5	69.7*
O=c1c2c3c(sc2n(CCN2CCCCC2)c(=O)n1Cc1ccco1)CCCCC3	93.4*	0.0	-2.0	99.2*	-2.7	62.8*
